Experimental data taken from PubChem BioAssay AID743061 (The Scripps Research Institute Molecular Screening Center, 2013).

Each molecule was assayed against Methionine--tRNA ligase, mitochondrial (Homo sapiens) (UniProt Q96GW9) (assay: inhibitors of human mitochondrial MetRS, late-stage follow-up, selectivity assay for T. brucei MetRS inhibitor project, biochemical, radioactivity, round 1 (AID 743061;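 further: 0% = DMSO with full reaction and 100% = DMSO wells lacking tRNA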)). Conditions: recombinant human mtMetRS, [3H]Met tRNA charging, at 10 µM, stronger effect = higher value.
How it was run: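 Material: Recombinant human mitochondrial methionyl-tRNA synthetase (MetRS) | Medium: pH 8.0 buffer, 2.5 mM ATP | Reagent: [3H]Met 240 nM plus bulk E. coli tRNA | Compound: 10 and 1 µM | Schedule: 15 min compound–enzyme preincubation, then 1 h reaction at room temperature | Measured by: Scintillation counts of TCA-precipitated charged tRNA on filters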

First: Oc1c(Cl)cc(Cl)cc1CNc1nc2ccccc2[nH]1
Second: O=C(NCCc1nc2ccccc2[nH]1)c1ccc(Cl)cc1
The inhibition of the first is higher: 31.4% for the first, 7.1% for the second.

Compared with `CC(C)(C)[C@@H]1C=C(C(=O)NCc2nc3ccccc3[nH]2)O[C@H](OCc2ccc(CO)cc2)C1`, `O=C(NCc1nc2ccccc2[nH]1)C1=C[C@@H](C2CC2)C[C@@H](OCc2ccc(CO)cc2)O1` is higher in inhibition: -5.44% for the first, 5.87% for the second.

Going from `CCO[C@@H]1OC(C(=O)NCc2nc3ccccc3[nH]2)=C[C@H](c2ccc(Br)cc2)[C@H]1CCCO` to `O=C(NCc1nc2ccccc2[nH]1)C1=C[C@@H](c2ccc(Br)cc2)C[C@@H](OCCCCO)O1`, the inhibition rises from -6.53% to 29%.

First: Cc1cc2cc(C(=O)N3CCCC(c4nc5ccccc5[nH]4)C3)ccc2o1 (centres undefined)
Second: Cc1cccc(NC(=O)C2CC(=O)n3c(nc4ccccc43)N2)c1 (centres undefined)
The inhibition of the first is lower: -1.3% for the first, 6.78% for the second.

First: CC1Cc2ccccc2N1C(=O)Cn1cc(C(=O)C(=O)N2CCOCC2)c2ccccc21 (centres undefined)
Second: CCN(CC)C(=O)C(=O)c1cn(CC(=O)Nc2cccc(OC)c2)c2ccccc12
The inhibition of the first is lower: 7.77% for the first, 17.3% for the second.

Compared with `CN1CC(=O)N2C(c3cccc([N+](=O)[O-])c3)c3[nH]c4ccccc4c3C[C@H]2C1=O` (some centres undefined), `C[C@H](O)[C@@H]1C(=O)N2CCc3c([nH]c4ccccc34)[C@@H]2C[C@@H]1N(C)Cc1ccc2c(c1)OCO2` is higher in inhibition: 14% for the first, 24.8% for the second.

Compared with `O=C(CC=NOCc1ccc([N+](=O)[O-])cc1)Nc1ccc(Cl)cc1`, `COc1ccc(OCC(O)CNC(=O)Nc2ccc(Cl)cc2)cc1` (centres undefined) is lower in inhibition: 1.47% for the first, 0.31% for the second.

Going from `O=C(CSC1CC(=O)N(c2cccc(Cl)c2)C1=O)Nc1ccc(Br)cc1` (centres undefined) to `O=C(NNC(=O)c1cc(-c2ccc(Cl)c(Cl)c2)nc2ccccc12)Nc1ccccc1`, the inhibition falls from 1.19% to -11.2%.

Going from `COc1ccccc1NC(=O)CSc1nnc2c(n1)[nH]c1ccc(C)cc12` to `Brc1cnc2nc(SCc3nc4ccccc4[nH]3)[nH]c2c1`, the inhibition falls from 7.39% to -14.2%.

Work on `O=C(NCc1nc2ccccc2[nH]1)C1=C[C@@H](c2ccccc2)C[C@@H](OCc2ccc(CO)cc2)O1` yielded an inhibition of 15.8%.
